Sampled rows, rich in hits. Any-hit rate of the full collection: about 1.3%.
PP5 inh = PP5 (human) phosphatase inhibition | P53041 | purified PP5c, OMFP substrate fluorescence | inhibition, % at 6.7 µM | 0.18% of 320,000 active | AID 1987;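 active means inhibition above the campaign's mean inhibition across all tested compounds plus 3 SD, cut at about 9.5% in these data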;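 further: 0% = DMSO only and 100% = 100 µM cantharidin control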
Target sequence (P53041 whole entry, looked up): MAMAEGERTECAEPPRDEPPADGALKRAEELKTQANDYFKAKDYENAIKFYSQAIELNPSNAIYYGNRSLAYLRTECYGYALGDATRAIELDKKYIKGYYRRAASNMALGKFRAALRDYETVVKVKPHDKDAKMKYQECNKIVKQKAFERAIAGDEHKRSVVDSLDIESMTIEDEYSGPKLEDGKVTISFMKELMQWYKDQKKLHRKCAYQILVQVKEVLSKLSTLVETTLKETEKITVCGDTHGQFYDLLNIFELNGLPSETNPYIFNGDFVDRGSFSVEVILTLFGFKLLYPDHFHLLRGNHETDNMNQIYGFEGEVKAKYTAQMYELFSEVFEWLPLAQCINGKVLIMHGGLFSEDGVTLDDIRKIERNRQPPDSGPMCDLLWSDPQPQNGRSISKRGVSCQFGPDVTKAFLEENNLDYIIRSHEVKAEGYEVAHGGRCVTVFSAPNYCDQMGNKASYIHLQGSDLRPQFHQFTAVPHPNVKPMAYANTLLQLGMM
PP1 inh = counter-screen for PP5 inhibitors: inhibitors of human PP1-alpha; purified PP1alpha, OMFP fluorescence; inhibition, % at 6.7 µM; 0.9% of 320,000 active; AID 2235; P62136;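 active means inhibition above the mean inhibition of all tested compounds plus 3 SD, computed separately for each screening campaign, cut at about 15% in these data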
NR2E3 ag-1 = agonists of human nuclear receptor NR2E3; 0.12% of 320,000 active; AID 2300; GST-NR2E3/biotin-RetCOR TR-FRET, 1536-well; Q9Y5X4; inhibition of corepressor binding, % at 4.78 µM;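 active means percent inhibition above the cutoff of mean plus 3 SD of all tested compounds, set per screening campaign, cut at about 20% in these data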;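 further: 0% = DMSO wells and 100% = biotin wells as full block of FRET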
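Test system: GST-NR2E3 and biotin-RetCOR proteins | Quantity: 1.35 nM GST-tagged NR2E3 final | Medium: Tris pH 7.5 | Also added: 7 nM biotin-RetCOR | Dosing: Compound at 4.8 µM, single dose | Timing: 5 h at 4 °C | Detection: Time-resolved FRET | Read-out basis: Percent inhibition | Benchmarks: Biotin wells as high control, 0.6% DMSO wells as low control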
NR2E3 ag-2 = human photoreceptor-specific nuclear receptor agonism. CHO-S Gal4-NCOR/VP16-NR2E3 two-hybrid, luciferase. Q9Y5X4. inhibition of corepressor binding, % at 3.98 µM. AID 602229. 0.35% of 360,000 active;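 active means inhibition above the mean of all tested compounds plus 3 SD, cut at about 70% in these data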;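 further: 0% = DMSO with NR2E3 transfected cells and 100% = cells lacking NR2E3 construct; higher means lower luciferase signal from less NR2E3 corepressor binding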
* hit, by the source's call; · = no result shown.

SMILES	PP5 inh	PP1 inh	NR2E3 ag-1	NR2E3 ag-2
NC(=O)CC(NC(=O)Cc1ccc(Br)cc1)c1ccc(NCc2ccc(F)c(F)c2)c([N+](=O)[O-])c1 (centres undefined)	5.1	16.9*	2.7	-11.9
C(=N\Nc1nc(Nc2ccccc2)nc(N2CCOCC2)n1)/c1c[nH]c2ccccc12	6.5	4.7	-0.7	·
Cc1ccc(Cn2c(=N)c(C(=O)NCc3ccco3)cc3c(=O)n4ccccc4nc32)cc1	4.6	15.7*	1.6	-14.0
COC(=O)c1[nH]c2ccc(C)cc2c1NC(=O)CN1CCCc2ccccc21	3.2	17.0*	3.4	-21.6
O=C(Nc1ccc2c(c1)OCCO2)C(CCc1ccccc1)N1CCC(Cc2ccccc2)CC1 (centres undefined)	·	·	·	-0.9
Cc1c(CCOC(=O)C23CC4CC(CC(C4)C2)C3)sc[n+]1Cc1ccccc1	2.0	-0.9	-3.3	-9.5
O=c1[nH]c(C2CCN(S(=O)(=O)c3ccccc3C(F)(F)F)CC2)nc2c1nnn2Cc1cccc(F)c1	1.3	15.6*	3.9	-24.0
CCOC(=O)C1CCCN(C(=O)c2cc(C#N)cs2)CC1 (centres undefined)	·	·	·	13.2
COc1ccccc1N1CCN(C(=O)c2ccc3c(c2)NC(=O)C(CSCc2ccccc2C)N3)CC1 (centres undefined)	0.1	23.0*	-3.8	·
CCOC(=O)c1oc2ccc(S(=O)(=O)Nc3ccc4c(c3)n(C)c(=O)n4C)cc2c1C	2.0	-0.9	-2.8	77.3*
CC(=NNC(=S)N1CCN(c2ccccn2)CC1)c1ccccn1	·	·	·	3.8
Cc1ccc(-c2nc(C(=O)NCCCN3CCOCC3)cc3c2[nH]c2ccccc23)cc1	8.5	15.3*	5.6	-15.6
O=C(O)C1CC=CCC1C(=O)N1CCN(c2nc(-c3ccccc3Cl)c3cc(Br)ccc3n2)CC1 (centres undefined)	0.1	17.4*	5.3	-48.1
O=C(C[n+]1cc(-c2ccc(Cl)cc2)n2c1CCC2)Nc1nc(-c2ccccc2)cs1	1.6	15.6*	-0.1	-15.2
CC(C)c1ccc(NC(=O)C2(C)Cc3c(-c4cccc(C(F)(F)F)c4)ccnc3O2)cc1 (centres undefined)	·	·	·	-12.8
COc1ccc(NC(=O)CCC(=O)c2ccc(-c3ccccc3)cc2)cc1	1.8	15.7*	3.9	-28.4
CCN(CC)c1ccc(CNCc2cccs2)cc1	1.2	17.4*	1.0	-2.7
CC(C)[C@H](NS(=O)(=O)c1ccccc1)C(=O)OCC(=O)N1N=C(c2ccc(Cl)cc2)CC1c1ccco1 (some centres undefined)	4.7	16.4*	-1.1	-19.2
CC(C)(C)OC(=O)NCCCC[C@H](NC(=O)c1nc[nH]c1C(=O)NCc1ccccc1)C(=O)OC(C)(C)C	7.4	10.6	1.2	-16.9
Cc1cc2nc(CSc3ccccc3)cc(=O)n2[nH]1	0.9	0.6	-0.9	-15.1
CC(C)c1cc(C(C)C)c(S(=O)(=O)N2c3ccccc3[C@@]3(Br)C[C@H]4C(=O)N[C@@H](Cc5ccccc5)C(=O)N4[C@@H]23)c(C(C)C)c1	4.0	15.6*	-0.7	·
O=C(O)c1cc(-c2ccccc2)n(-c2ccccc2C(=O)O)n1	-0.8	0.7	2.8	4.3
CCCc1nc2cc(C)c(Br)c(C)n2c1Cc1ccsc1	·	·	·	-16.3
Cc1ccc2[nH]c(O)c(N=NC(=O)c3ccc(NS(=O)(=O)c4cccs4)cc3)c2c1	1.4	6.2	-5.4	-45.3
O=C(NCc1cccnc1)c1cc(C2CCCCN2C(=O)CCCc2ccccc2)on1 (centres undefined)	·	·	·	-6.3
SMILES	PP5 inh	PP1 inh	NR2E3 ag-1	NR2E3 ag-2
O=C(Nc1ccc(N2CCOCC2)cc1)c1ccc(COc2ccccc2)cc1	0.7	16.2*	2.8	-23.9
c1ccc(-c2nc(-c3ccncc3)no2)cc1	-1.8	-1.8	-0.2	-58.6
C#CCOCCOCCOCCNc1nc(N2CCN(C(=O)[C@H](Cc3cc4ccccc4[nH]3)n3cc([C@@H](N)C(C)CC)nn3)CC2)nc(N2CCN(C(=O)[C@H](CCCCN)n3cc([C@@H](N)CC(C)C)nn3)CC2)n1 (some centres undefined)	1.6	15.9*	-3.4	·
CCc1ccc([C@@H]2CC=C(C(=O)O)[C@H](c3cccc(Cl)c3)N2S(=O)(=O)c2ccc(C)cc2)cc1	3.1	15.9*	4.5	14.1
CC(C)c1ccc(NC2CCCN(C(=O)c3cccs3)C2)cc1 (centres undefined)	3.8	-1.2	1.8	-5.1
COc1ccc(NC(=O)Nc2nnc(-c3ccccc3SCc3ccccc3)s2)cc1	3.2	18.5*	-2.2	-29.7
Cc1cc(N/N=C/c2cccc(Cl)c2)nc(NCc2ccccc2)n1	2.2	15.5*	-1.3	-38.3
O=C1C=C(c2cccc(Br)c2)C[C@@H](c2ccc3c(c2)OCO3)C1	3.1	1.1	3.2	-25.4
Cc1cc(O)c(C(=O)/C=C/c2ccc(Cl)cc2)c(=O)o1	-9.4	17.2*	3.8	-77.0
CCCNC(=O)c1ccc(N2CCC3(CC2)CC(c2cccc(Br)c2)=NO3)c(NC(=O)c2ccccc2)c1	2.2	15.7*	-4.0	-4.7
COC(=O)CCC(=O)N1CCC(CCC(=O)NCc2ccc(F)cc2)CC1	·	·	·	-40.1
O=S(=O)(Nc1cc(Sc2ncn[nH]2)c(O)c2ccccc12)c1ccccc1	·	·	·	102.7*
C#CCOCCOCCOCCNc1nc(N2CCN(C(=O)[C@H](Cc3ccc(O)cc3)n3cc([C@@H](N)C(C)CC)nn3)CC2)nc(N2CCN(C(=O)[C@H](Cc3cc4ccccc4[nH]3)n3cc([C@@H](N)C(C)CC)nn3)CC2)n1 (some centres undefined)	1.0	16.6*	-4.7	3.0
Cc1c(N2C(=O)c3ccc(Br)cc3C2=O)c(=O)n(-c2ccccc2)n1C	2.1	-4.3	4.1	-7.0
CC1=C(C#N)C(=O)N(C2CCS(=O)(=O)C2)C(=O)/C1=C\c1ccco1 (centres undefined)	0.9	35.2*	27.4*	·
COc1ccc2[nH]c3c(NCc4ccco4)ncnc3c2c1	6.7	-1.1	0.4	·
Cc1ccc(C)n1Cc1ccc(C(=O)O)cc1	1.5	18.3*	33.6*	-38.3
CCN(CC)Cc1cc(Nc2c3ccccc3nc3c4ccccc4n(C)c23)cc(CN(CC)CC)c1O	·	·	·	-7.9
Cn1c(=O)n(C)c2cc(NC(=O)CSc3ccccc3)ccc21	-1.1	3.0	-0.6	6.0
CC(=O)Nc1ccc(NC(=O)COc2ccc(-c3ccc(C#N)cc3)cc2)cc1	-2.2	16.6*	-5.0	6.5
COc1ccc(N2CCN(C(=O)COC(=O)CNC(=O)c3cccc(OC(F)F)c3)CC2)cc1	0.9	-2.1	-3.5	5.9
O=C(CSc1nnnn1-c1ccccc1)Nc1ncc(Cc2ccccc2Cl)s1	0.3	1.4	3.6	-19.8
NC(=O)CSc1nc2scc(-c3ccco3)c2c(=O)n1-c1ccccc1	4.3	9.4	1.7	-4.9
CCN(CC)c1ccc(NC(=O)c2ccc3c(c2)c(C)c(C)n3C)cc1	3.4	16.9*	0.2	-39.3
COc1cccc(C(=O)N2CCC[C@@H]2C(=O)N2CCC[C@@H]2C(=O)NCc2ccccc2Cl)c1	·	·	·	-1.2
O=c1cc(O)c2sc3nc(-c4cccnc4)cc(C(F)(F)F)c3c2[nH]1	2.8	17.5*	0.1	9.1
CCCNC(=O)Cn1cnc2sc(C(=O)NCCCN3CCOCC3)c(C)c2c1=O	-0.4	-1.2	3.6	0.8
CN(C)CCNc1nc(-c2ccccc2F)c2sccc2n1	·	·	·	-16.1
COC(=O)c1ccc(=O)c2nc3/c(=C/O)c(O)cc(=O)c3[nH]c12	2.2	48.7*	11.0	-2.0
COC(=O)N1CCC2CC1c1c(Cl)cccc12 (centres undefined)	·	·	·	-1.6
